Laboratory results: ChEMBL document CHEMBL4414673, “The DESIGNER Approach Helps Decipher the Hypoglycemic Bioactive Principles of Artemisia dracunculus (Russian Tarragon)” (J Nat Prod, 2019)
Active and inactive are the calls of the source. The rule behind the calls is not given here.

Legend:
Mus musculus [1] = assay: Effect on insulin signalling in high fat diet-induced obese C57BL/6J mouse assessed as increase in AKT phosphorylation at serine […] residue in skeletal muscle at 100 to 300 mg/kg administered via gavage for 2 weeks and measured after 6 hrs post dose by Western blot analysis; type: functional, organism-based
Procedure, shortened: (§1)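 Male C57BL/6J mice, singly housed, were fed a 60% kcal fat diet from 4 weeks of age for 16 weeks and acclimated to gavage for 2 weeks. They got one gavage dose of 100 or 300 mg/kg in Labrasol vehicle and were euthanized at 6 h. Muscle, liver or gonadal fat was lysed in HEPES/Igepal buffer, and 50 μg protein was immunoblotted with chemiluminescent detection.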

Mus musculus [2] = assay: Hypoglycemic activity in high fat diet-induced obese C57BL/6J mouse assessed as increase in C-peptide level at 100 to 300 mg/kg […] and measured after 6 hrs post dose; type: functional, organism-based
Procedure, shortened: (§2)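 Diet-induced obese male C57BL/6J mice were given one gavage dose (100 or 300 mg/kg, Labrasol vehicle). Fasting plasma insulin and C-peptide (ng/mL) were measured by ELISA 6 h after dosing, as mean ± SD versus vehicle.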

Mus musculus [3] = assay: Effect on insulin signalling in high fat diet-induced obese C57BL/6J mouse assessed as effect on AKT phosphorylation at threonine 308 residue expression in liver at 100 to 300 mg/kg administered via gavage for 2 weeks and measured after 6 hrs post dose by Western blot analysis; type: functional, organism-based; procedure, shortened: as §1
[4] = Toxicity in high fat diet-induced obese C57BL/6J mouse assessed as effect on body weight at 100 to 300 mg/kg administered via gavage for 2 weeks and measured after 6 hrs post dose; type: organism-based; conditions: in vivo, po
Procedure, shortened: (§3)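 Male C57BL/6J mice on a 60% kcal fat diet from 4 weeks of age were weighed weekly. Body weights at 20 weeks of age are reported for mice randomized to the gavage treatment groups, as mean ± SD versus vehicle.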

Mus musculus [5] = assay: Effect on insulin signalling in high fat diet-induced C57BL/6J mouse assessed as AKT phosphorylation at Ser […] residue in adipose tissue at 100 to 300 mg/kg administered via gavage for 2 weeks and measured after 6 hrs post dose by Western blot analysis; type: functional, organism-based; procedure, shortened: as §1
Mus musculus [6] = assay: Effect on total IRbeta expression in high fat diet-induced obese C57BL/6J mouse skeletal muscle at 100 to 300 mg/kg administered via gavage for 2 weeks and measured after 6 hrs post dose by Western blot analysis; type: organism-based; conditions: in vivo, po; procedure, shortened: as §1
Mus musculus [7] = assay: Effect on insulin signalling in high fat diet-induced C57BL/6J mouse assessed as AKT phosphorylation at Ser […] residue in liver at 100 to 300 mg/kg administered via gavage for 2 weeks and measured after 6 hrs post dose by Western blot analysis; type: functional, organism-based; procedure, shortened: as §1
[8] = molecular target: Glycogen synthase kinase-3 alpha/beta (Mus musculus) (UniProt Q9WV60+Q2NL51); assay: Activation of insulin signalling in palmitate-induced insulin resistant mouse C2C12 cells assessed as increase GSK-3 alpha/beta phosphorylation at 10 ug/ml by Western blot analysis; type: cell-based
Glycogen synthase kinase-3 alpha/beta (Mus musculus), sequence (Q2NL51 whole entry, looked up): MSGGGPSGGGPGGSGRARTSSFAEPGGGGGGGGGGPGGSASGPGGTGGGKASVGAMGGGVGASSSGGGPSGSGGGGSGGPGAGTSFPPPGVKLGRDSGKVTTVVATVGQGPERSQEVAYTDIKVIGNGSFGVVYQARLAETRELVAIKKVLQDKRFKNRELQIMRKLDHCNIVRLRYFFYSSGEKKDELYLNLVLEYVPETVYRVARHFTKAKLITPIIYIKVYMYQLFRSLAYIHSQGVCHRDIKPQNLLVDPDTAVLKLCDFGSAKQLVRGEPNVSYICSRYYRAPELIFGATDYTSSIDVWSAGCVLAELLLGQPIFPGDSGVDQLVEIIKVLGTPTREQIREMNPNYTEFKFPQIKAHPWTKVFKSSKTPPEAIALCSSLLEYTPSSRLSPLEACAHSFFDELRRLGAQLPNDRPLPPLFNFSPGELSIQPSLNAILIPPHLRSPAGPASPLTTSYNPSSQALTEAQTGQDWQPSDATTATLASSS
Glycogen synthase kinase-3 alpha/beta (Mus musculus), sequence (Q9WV60 whole entry, looked up): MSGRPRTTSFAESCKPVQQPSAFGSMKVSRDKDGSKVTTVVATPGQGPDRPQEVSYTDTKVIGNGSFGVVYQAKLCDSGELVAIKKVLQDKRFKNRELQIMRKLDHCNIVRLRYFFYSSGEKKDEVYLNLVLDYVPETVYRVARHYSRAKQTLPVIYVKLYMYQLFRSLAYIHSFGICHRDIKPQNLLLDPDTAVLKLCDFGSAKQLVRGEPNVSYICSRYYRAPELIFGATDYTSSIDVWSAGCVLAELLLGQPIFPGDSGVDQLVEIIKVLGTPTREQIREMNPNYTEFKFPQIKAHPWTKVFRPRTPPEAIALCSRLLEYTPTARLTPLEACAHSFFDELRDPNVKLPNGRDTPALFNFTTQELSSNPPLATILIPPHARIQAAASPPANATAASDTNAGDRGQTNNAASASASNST
Procedure, shortened: (§4)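 C2C12 myoblasts were grown in high-glucose (25 mM) DMEM with 10% FBS and differentiated with 2% horse serum, then switched to low-glucose (5 mM) medium. Insulin resistance was induced with palmitate. Myotubes were treated at 10 μg/mL, exposed to insulin for 10 min and harvested. Total and phosphorylated signaling proteins were analysed by Western blot.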

Mus musculus [9] = assay: Hypoglycemic activity in high fat diet-induced obese C57BL/6J mouse assessed as reduction in blood glucose level at 100 to 300 mg/kg […] and measured after 6 hrs post dose; type: functional, organism-based
Procedure, shortened: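 Obese male C57BL/6J mice (60% kcal fat diet for 16 weeks, gavage-acclimated for 2 weeks) received one oral gavage dose of 100 or 300 mg/kg in Labrasol. Fasting whole-blood glucose was read by glucometer at baseline and hourly. Results are given as mg/dL and % change from baseline at 6 h, mean ± SD versus vehicle.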

[10] = molecular target: RAC-alpha serine/threonine-protein kinase (Mus musculus) (UniProt P31750); assay: Activation of insulin signalling in palmitate-induced insulin resistant mouse C2C12 cells assessed as upregulation of AKT phosphorylation at threonine 308 and Ser273 residue at 10 ug/ml by Western blot analysis; type: cell-based; procedure, shortened: as §4
RAC-alpha serine/threonine-protein kinase (Mus musculus), sequence (P31750 whole entry): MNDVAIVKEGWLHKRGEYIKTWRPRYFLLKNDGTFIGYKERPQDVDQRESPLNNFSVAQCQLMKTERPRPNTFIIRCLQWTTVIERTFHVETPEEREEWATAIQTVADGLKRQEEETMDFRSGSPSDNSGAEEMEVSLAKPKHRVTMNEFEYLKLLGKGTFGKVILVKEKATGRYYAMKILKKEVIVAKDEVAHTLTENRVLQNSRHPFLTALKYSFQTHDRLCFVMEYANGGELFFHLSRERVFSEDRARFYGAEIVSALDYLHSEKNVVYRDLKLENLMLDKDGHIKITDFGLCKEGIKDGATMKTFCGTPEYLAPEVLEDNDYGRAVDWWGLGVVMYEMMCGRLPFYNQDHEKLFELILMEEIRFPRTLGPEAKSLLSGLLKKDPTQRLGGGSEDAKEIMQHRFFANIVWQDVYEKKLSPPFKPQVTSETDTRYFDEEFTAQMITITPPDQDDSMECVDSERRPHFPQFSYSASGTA

Mus musculus [11] = assay: Effect on insulin signalling in high fat diet-induced obese C57BL/6J mouse assessed as increase in PI3K-P85 expression in skeletal muscle at 100 mg/kg administered via gavage for 2 weeks and measured after 6 hrs post dose by Western blot analysis; type: functional, organism-based; procedure, shortened: as §1
[12] = Toxicity in high fat diet-induced C57BL/6J mouse assessed as upregulation of total AKT expression in adipose tissue at 300 mg/kg administered via gavage for 2 weeks and measured after 6 hrs post dose by Western blot analysis; type: organism-based; conditions: in vivo, po; procedure, shortened: as §1
Mus musculus [13] = assay: Hypoglycemic activity in high fat diet-induced obese C57BL/6J mouse assessed as increase in insulin level at 300 mg/kg administered via gavage […] and measured after 6 hrs post dose; type: functional, organism-based; procedure, shortened: as §2
C2C12 = assay: Activation of insulin signalling in palmitate-induced insulin resistant mouse C2C12 cells assessed as increase in glycogen level at 10 ug/ml; type: functional, cell-based
Procedure, shortened: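 Palmitate-treated, insulin-resistant C2C12 myotubes (differentiated in 2% horse serum, low-glucose DMEM) were treated at 10 μg/mL and exposed to insulin for 10 min before harvest. Glycogen was measured with a kit assay and expressed as ng released glucose/μg protein.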

Mus musculus [14] = assay: Effect on insulin signalling in high fat diet-induced obese C57BL/6J mouse assessed as increase in IR-beta phosphorylation at tyrosine 1150 residue at 100 to 300 mg/kg administered via gavage for 2 weeks and measured after 6 hrs post dose by Western blot analysis; type: functional, organism-based; procedure, shortened: as §1
Mus musculus [15] = assay: Effect on insulin signalling in high fat diet-induced obese C57BL/6J mouse assessed as effect on AKT phosphorylation at threonine 308 residue expression in adipose tissue at 100 to 300 mg/kg administered via gavage for 2 weeks and measured after 6 hrs post dose by Western blot analysis; type: functional, organism-based; procedure, shortened: as §1
[16] = Toxicity in high fat diet-induced obese C57BL/6J mouse assessed as effect on body weight at 300 mg/kg administered via gavage for 2 weeks and measured after 6 hrs post does; type: organism-based; conditions: in vivo, po; procedure, shortened: as §3

Activity [8]	Activity [10]	SMILES	Activity (Mus musculus [1])	Activity (Mus musculus [2])	Activity (Mus musculus [3])	Activity [4]	Activity (Mus musculus [5])	Activity (Mus musculus [6])	Activity (Mus musculus [7])	Activity (Mus musculus [9])	Activity (Mus musculus [11])	Activity [12]	Activity (Mus musculus [13])	Activity (C2C12)	Activity (Mus musculus [14])	Activity (Mus musculus [15])	Activity [16]
Active	Active	COc1ccc(CCC(=O)c2ccc(O)cc2O)cc1	Active	Active	inactive	Non-Toxic	inactive	Non-Toxic	Active	Active	Active	Toxic	Active	Active	inactive	inactive	
		CN(C)C(=N)N=C(N)N [METFORMIN]															Non-Toxic
